# Published values from different studies.
# Target: MAP kinase-interacting serine/threonine-protein kinase 2 (MKNK2, Homo sapiens, UniProt Q9HBH9)
SMILES,read-out,action,method,tested at,quantity,value
N#CC1(c2ccccn2)CCN(Cc2cc(C(=O)O)c(=O)n3ccccc23)CC1,cell-free assay,,competition with immobilised ligand,1 µM,remaining binding,85%
C#Cc1n[nH]c2c(-c3cn(C(C)c4ccccn4)c(=O)[nH]c3=O)cc(F)cc12 (stereo not shown),enzyme activity,inhibitor,,1 µM,inhibition,9.9%
Nc1ncc(-c2nc(N3CCOCC3)nc(N3CCOCC3)n2)c(C(F)F)n1,binding,,competition with immobilised ligand,10 µM,remaining binding,56%
Cn1cncc1[C@](O)(COc1ccc(C#N)cc1-c1ccc(OC(F)(F)F)cc1)c1ccc(C#N)cc1,cell-free assay,,competition with immobilised ligand,1 µM,remaining binding,85%
CC(C)(C)c1cc(C=C(C#N)C#N)cc(Br)c1O,enzyme activity,inhibitor,,0.5 µM,remaining activity,100%
C#Cc1n[nH]c2c(-c3cn([C@@H](C)c4ccccc4)c(=O)[nH]c3=O)cc(F)cc12,enzyme activity,inhibitor,,0.1 µM,inhibition,-7.9%
COc1cc(Nc2ncc(F)c(Nc3ccc4c(n3)NC(=O)C(C)(C)O4)n2)cc(OC)c1OC,binding,,competition with immobilised ligand,10 µM,inhibition,100%
O=c1[nH]c2ccccc2n1C1CCN(Cc2ccc(-c3[nH]c4cc5ncnc5cc4nc3-c3ccccc3)cc2)CC1,cell-free assay,,,0.5 µM,remaining signal,98.7%
Cc1nn(C)cc1-c1nc2c(N3CCN(Cc4ccc(Cl)cc4)CC3)c(Cl)cnc2[nH]1,binding,,competition with immobilised ligand,1 µM,remaining binding,46%
COc1ncccc1-c1cnn2ccc(N3CCN(C(=O)OC(C)C)CC3)nc12,binding,,competition with immobilised ligand,1 µM,remaining binding,100%
